Active and inactive are the calls of the source. No cut-off for these calls is given here.
Key:
[1] = Cytotoxicity against human NTUB1 cells after 72 hrs by MTT assay; format: functional, cell-based; conditions: NTUB1, 72 h
Outline: (§1)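 Cells grown in RPMI 1640 with 10% FBS, penicillin/streptomycin and 2 mM L-glutamine at 37 °C under 5% CO₂. Seeded 1800 cells/well, left overnight, then given graded compound concentrations for 72 h; compounds diluted from DMSO, 0.1% DMSO in medium and in controls. MTT 2 mg/mL in PBS for 3 h, formazan dissolved in DMSO, absorbance 540 nm. Viability given as % of control; IC50 by median-effect analysis, mean ± SD.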

PC-3 = experiment: Cytotoxicity against human PC3 cells at 50 uM after 72 hrs by MTT assay; format: functional, cell-based; outline: as §1
A549 = experiment: Cytotoxicity against human A549 cells at 50 uM after 72 hrs by MTT assay; format: functional, cell-based; outline: as §1
[2] = Induction of apoptosis in human NTUB1 cells assessed as accumulation at subG1 phase at 20 uM after 24 hrs using propidium iodide staining by flow cytometry; format: functional
Outline: (§2)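 NTUB1 cells plated at 8 × 10⁵ per 10 cm dish and exposed to compound for 24 or 48 h; untreated controls got medium alone. Cells trypsinized, PBS-washed and fixed overnight in ice-cold MeOH at −20 °C, then stained with 50 µg/mL propidium iodide plus RNase A. DNA content was read by flow cytometry, with apoptosis taken as sub-G1 accumulation. Three independent experiments.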

[3] = Cell cycle arrest in human NTUB1 cells assessed as accumulation at G1 phase at 20 uM after 24 hrs using propidium iodide staining by flow cytometry; format: functional, cell-based; outline: as §2
[4] = Cell cycle arrest in human NTUB1 cells assessed as accumulation at S phase at 20 uM after 24 hrs using propidium iodide staining by flow cytometry; format: functional, cell-based; outline: as §2
[5] = Cell cycle arrest in human NTUB1 cells assessed as accumulation at G2/M phase at 20 uM after 24 hrs using propidium iodide staining by flow cytometry; format: functional, cell-based; outline: as §2
[6] = Induction of apoptosis in human NTUB1 cells assessed as accumulation at subG1 phase at 40 uM after 24 hrs using propidium iodide staining by flow cytometry; format: functional; outline: as §2
[7] = Cell cycle arrest in human NTUB1 cells assessed as accumulation at G1 phase at 40 uM after 24 hrs using propidium iodide staining by flow cytometry; format: functional, cell-based; outline: as §2
[8] = Cell cycle arrest in human NTUB1 cells assessed as accumulation at S phase at 40 uM after 24 hrs using propidium iodide staining by flow cytometry; format: functional, cell-based; outline: as §2
[9] = Cell cycle arrest in human NTUB1 cells assessed as accumulation at G2/M phase at 40 uM after 24 hrs using propidium iodide staining by flow cytometry; format: functional, cell-based; outline: as §2
[10] = Cytotoxicity against human NTUB1 cells assessed as cell viability at >30 uM after 72 hrs by MTT assay; format: functional; outline: as §1

| Structure (SMILES) | IC50 [1] [µM] | Activity [10] [%] | also measured |
| --- | --- | --- | --- |
| C[C@H]1[C@H](C)CC[C@]2(C(=O)O)CC[C@]3(C)C(=CC[C@@H]4[C@@]5(C)CC[C@H](OC(=O)CCC(=O)O)C(C)(C)[C@@H]5CC[C@]43C)[C@H]12 | 8.65 | – | Activity (PC-3): Active; Activity (A549): Active; Activity [2]: 7.27%; Activity [3]: 13.1%; Activity [4]: 18.5%; Activity [5]: 24.1%; Activity [6]: 61.37%; Activity [7]: 18.9%; Activity [8]: 7.51%; Activity [9]: 7.36% |
| C[C@H]1[C@H](C)CC[C@]2(C(=O)O)CC[C@]3(C)C(=CC[C@@H]4[C@@](C)(CCC(=O)O)[C@H](C(C)(C)O)CC[C@]43C)[C@H]12 | > 30 | 56.04 | – |
| CCCC(=O)O[C@H]1CC[C@]2(C)[C@H]3CC=C4[C@@H]5[C@@H](C)[C@H](C)CC[C@]5(C(=O)O)CC[C@@]4(C)[C@]3(C)CC[C@H]2C1(C)C | > 30 | 76.47 | – |
| C=C(C)[C@@H]1CC[C@]2(C)[C@H](CC=C3[C@@H]4[C@@H](C)[C@H](C)CC[C@]4(C(=O)O)CC[C@]32C)[C@@]1(C)CCC(=O)OC | > 30 | 62.77 | – |
| COC(=O)[C@]12CC[C@@H](C)[C@H](C)[C@H]1C1=CC[C@@H]3[C@@]4(C)CC[C@H](O)C(C)(C)[C@@H]4CC[C@@]3(C)[C@]1(C)CC2 [METHYL URSOLATE] | 37.1 | – | – |
| C[C@H]1[C@H](C)CC[C@]2(C(=O)OCCO)CC[C@]3(C)C(=CC[C@@H]4[C@@]5(C)CC[C@H](O)C(C)(C)[C@@H]5CC[C@]43C)[C@H]12 | 19.5 | – | – |
| CCOC(=O)[C@]12CC[C@@H](C)[C@H](C)[C@H]1C1=CC[C@@H]3[C@@]4(C)CC[C@H](O)C(C)(C)[C@@H]4CC[C@@]3(C)[C@]1(C)CC2 | 13.5 | – | – |
| C[C@H]1[C@H](C)CC[C@]2(C(=O)OCC(=O)OC(C)(C)C)CC[C@]3(C)C(=CC[C@@H]4[C@@]5(C)CC[C@H](O)C(C)(C)[C@@H]5CC[C@]43C)[C@H]12 | > 30 | 64.85 | – |
| CC(C)CC(=O)O[C@H]1CC[C@]2(C)[C@H]3CC=C4[C@@H]5[C@@H](C)[C@H](C)CC[C@]5(C(=O)O)CC[C@@]4(C)[C@]3(C)CC[C@H]2C1(C)C | 31 | – | – |
| CC(=O)O[C@H]1CC[C@]2(C)[C@H]3CC=C4[C@@H]5[C@@H](C)[C@H](C)CC[C@]5(C(=O)O)CC[C@@]4(C)[C@]3(C)CC[C@H]2C1(C)C [O-ACETYLURSOLIC ACID] | 14.3 | – | – |
| C/C=C/C(=O)O[C@H]1CC[C@]2(C)[C@H]3CC=C4[C@@H]5[C@@H](C)[C@H](C)CC[C@]5(C(=O)O)CC[C@@]4(C)[C@]3(C)CC[C@H]2C1(C)C | 11.9 | – | – |
| C[C@H]1[C@H](C)CC[C@]2(C(=O)O)CC[C@]3(C)C(=CC[C@@H]4[C@@]5(C)CCC(=O)C(C)(C)[C@@H]5CC[C@]43C)[C@H]12 [URSONIC ACID] | 21.4 | – | – |
